CAL PDZ FP-1: CAL PDZ peptide-binding inhibitors, primary screen, biochemical, fluorescence polarization, Cer-tagged CAL PDZ, HTS | Golgi-associated PDZ and coiled-coil motif-containing protein (Homo sapiens), Q9HD26 | AID 504414, 2011 | hit rate 0.02% among 330,000 | inhibition, % at 20 µM | purified CAL PDZ, TMR-peptide fluorescence polarization, 1 h;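 active means highest replicate inhibition of at least 40%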
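material = purified tagged CAL PDZ domain construct (CerCALP) | compound dosing = 20 µM, one dose | times = 1 h at RT | measured by = fluorescence polarization from S- and P-plane intensities, G-factor corrected | read-out = inhibition from polarization loss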
CAL PDZ FP-2: untagged CAL PDZ binding inhibitors, primary screen, biochemical, fluorescence polarization, HTS; Golgi-associated PDZ and coiled-coil motif-containing protein (Homo sapiens), Q9HD26; purified CAL PDZ, TMR-peptide fluorescence polarization, 1 h; inhibition, % at 24.9 µM; hit rate 0.92% among 300,000; AID 602252, 2012;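 active means mean inhibition of at least 30% with at least half of replicates also reaching 30%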
dFosB act: activators of delta FosB homodimer, primary screen, biochemical, fluorescence polarization, TAMRA-CDK5 oligo, single point; hit rate 0.99% among 340,000; AID 493131, 2011; purified delta FosB; percent of positive-control signal above neutral wells; activation, % at 25 µM;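 active means mean activation above about 17%, with every replicate also reaching it, limit read from the data, passing the limit was not always enough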
NTR1 ag: agonists of human NTR1, primary screen, imaging, U2OS cells, beta-arrestin-GFP, high content. Neurotensin receptor type 1 (Homo sapiens), P30989. NTR1-U2OS beta-arrestin-GFP spot imaging, agonist mode. activation, % at 20 µM. hit rate 0.17% among 330,000. AID 493036, 2011;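 active means activation at or above 40% of the spot to cytoplasm intensity ratio, with at least 20 cells analyzed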
PKA-R1A act: activators of PKA-R1A holoenzyme, primary screen, biochemical, fluorescence polarization, Cy5-IP20, bovine R1A, mouse PKAc; cAMP-dependent protein kinase type I-alpha regulatory subunit (Bos taurus) + …; PKA-R1A dissociation; scaled: DMSO 0%, 113 µM cGMP 100%; activation, % at 11.4 µM; hit rate 0.083% among 340,000;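 active means percent activation above the mean of all tested compounds plus 3 SD, cut at about 19% in these data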;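 further: higher means more PKAc released from R1A so a rise in polarization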
PKA-R2B act: activators of PKA-R2B holoenzyme, primary screen, biochemical, fluorescence polarization, Cy5-IP20, human; AID 504700, 2011; cAMP-dependent protein kinase catalytic subunit beta (Homo sapiens) + cAMP-dependent …; hit rate 0.079% among 340,000; PKA-R2B holoenzyme dissociation; R2B truncated from residue 108, S112A mutant; 0% DMSO only, 100% 113 µM cGMP; activation, % at 11.4 µM;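 active means activation above a cutoff set at the mean over all compounds plus 3 SD, cut at about 18% in these data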;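 further: higher means more holoenzyme dissociation and a rise in polarization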
Target sequence (P31323 whole entry, looked up, other chains not shown, the tested form may be a part): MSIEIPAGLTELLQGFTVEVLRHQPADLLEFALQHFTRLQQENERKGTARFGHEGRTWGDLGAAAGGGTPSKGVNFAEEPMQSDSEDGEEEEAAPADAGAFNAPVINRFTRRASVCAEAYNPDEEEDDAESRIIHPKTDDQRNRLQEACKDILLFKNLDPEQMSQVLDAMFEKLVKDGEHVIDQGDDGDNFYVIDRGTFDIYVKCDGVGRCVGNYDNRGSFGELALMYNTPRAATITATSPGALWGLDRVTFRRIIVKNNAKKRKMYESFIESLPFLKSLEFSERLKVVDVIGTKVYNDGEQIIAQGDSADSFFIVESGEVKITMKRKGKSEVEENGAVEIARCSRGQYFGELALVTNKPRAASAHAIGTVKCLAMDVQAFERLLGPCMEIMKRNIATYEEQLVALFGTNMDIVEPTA
Large screens that a line does not name were inactive. A selection: hits, their analogues and other compounds. The true share with any hit is near 2%.

CCC(=O)NCc1csc(-c2cccs2)n1	none
CCN(CC)C(=O)CN1C(=O)/C(=C/c2ccccc2)SC1=S	CAL PDZ FP-2 43.7
CC(=O)Nc1cccc(C(=O)/C=C/c2ccc(/C=C/C(=O)c3cccc(NC(C)=O)c3)cc2)c1	none (no result: CAL PDZ FP-1, CAL PDZ FP-2, dFosB act, PKA-R1A act, PKA-R2B act)
O=c1[nH]snc1N1CCOCC1	none (no result: CAL PDZ FP-2)
NS(=O)(=O)c1ccc(NC(=O)CCCCCN2C(=O)c3ccccc3C2=O)cc1	none
CCCCOc1ccccc1N1CCN(CCCN2C(=O)C3CCCN3C2=O)CC1 (centres undefined)	CAL PDZ FP-2 32 (no result: CAL PDZ FP-1)
COc1ccc(-c2csc(=NCCO)n2-c2ccccc2)cc1	CAL PDZ FP-2 62.2 (no result: NTR1 ag)
COc1ccc(Cc2nnc(NC(=O)CS(=O)(=O)c3ccc(C)cc3)s2)cc1OC	none
O=C(O)c1ccc(/C=C/c2nc3ccccc3c(=O)[nH]2)cc1	CAL PDZ FP-2 active
CCC(C(=O)OCn1nnc2ccccc2c1=O)c1ccccc1 (centres undefined)	CAL PDZ FP-2 54
CCOc1ccccc1-n1c(SCC(=O)N2CCOCC2)nnc1-c1ccccn1	CAL PDZ FP-2 42 (no result: CAL PDZ FP-1)
Nc1c(C(=O)Nc2ccccc2)nnn1-c1ccc2c(c1)OCCO2	CAL PDZ FP-2 80
O=C1C=C(Nc2ccccc2C(=O)O)c2ccccc2C1=O	CAL PDZ FP-2 76
COCCCNC(=S)N(CCCO)Cc1cc2cc3c(cc2[nH]c1=O)OCCO3	CAL PDZ FP-2 42
CCN1CCCc2cc(CN(CCN3CCOCC3)C(=S)Nc3ccccc3C)ccc21	none
Cc1ccc(-n2c(C)cc(/C=N/Nc3ccc([N+](=O)[O-])cn3)c2C)cc1	none
NC(=O)c1c(NC(=O)c2ccccc2F)sc2c1CCCC2	CAL PDZ FP-2 77
COc1nc(=O)n(C2CCCO2)cc1C (centres undefined)	none (no result: NTR1 ag)
O=C(CCCN1C(=O)/C(=C\c2ccccc2)SC1=S)Nc1ccc(O)cc1C(=O)O	CAL PDZ FP-2 77.0
Cc1ccc(NC(=O)Nc2cnccn2)cc1Cl	none
COc1ccc(CN2CCCC(C(=O)c3cccc(C(F)(F)F)c3)C2)cc1O (centres undefined)	none
COc1ccc(NCCC(O)c2ccc(Cl)cc2)cc1 (centres undefined)	CAL PDZ FP-2 35 (no result: CAL PDZ FP-1)
O=C(O)C1(O)C[C@@H](O)C(O)[C@H](O)C1 (some centres undefined)	none (no result: NTR1 ag)
CC1(O)CC2CC1C(C(=O)O)C2C(=O)O (centres undefined)	none (no result: NTR1 ag)
NS(=O)(=O)c1ccc2nc(NC(=O)c3ccc4ncsc4c3)sc2c1	none
COc1ccc(-c2csc(NC(=O)c3ccccc3NS(=O)(=O)c3ccc(F)c(F)c3)n2)cc1	CAL PDZ FP-2 42
CCOc1ccc(-n2c(=O)c3c4c(sc3n(CC(=O)NCCCOC)c2=O)CCCCC4)cc1	none
COc1ccc(CNC(=O)c2cc(=O)c3cc(C)ccc3o2)cc1	dFosB act 17.4
c1ccc(-c2csc(Nc3nc(N4CCOCC4)nc(N4CCOCC4)n3)n2)cc1	CAL PDZ FP-2 49.4
C=CCc1ccccc1OCC(O)CN1CCN(CCN2C(=O)c3cccc4cccc(c34)C2=O)CC1 (centres undefined)	dFosB act 47
COc1cc(/C=C2\SC(=S)N(NC(=O)c3cccnc3)C2=O)ccc1O	dFosB act 31
C[C@@H]1COC(=O)[C@H](CC(=O)OC(C)(C)C)C/C=C\C[C@@H](CC(=O)N[C@H](CO)Cc2ccccc2)C(=O)N1	none
Cc1ccccc1C(=O)c1cccn1CC(=O)NCCC1=CCCCC1	CAL PDZ FP-2 56
Cc1cc(N)n(-c2ccc(S(N)(=O)=O)cc2[N+](=O)[O-])n1	CAL PDZ FP-2 76.1
Cc1ccc(S(=O)(=O)N2CCN(C(=O)COC(=O)c3ccc(Cl)nc3)CC2)c(C)c1	dFosB act 31.5 (no result: CAL PDZ FP-2)
CN(CC(=O)Nc1ccccc1Cl)C(=O)CN1C(=O)NC(c2ccccc2)(c2ccccc2)C1=O	CAL PDZ FP-2 84.8
Cc1ccc(NC(=O)COC(=O)CCc2ccccc2)cc1S(=O)(=O)N1CCOCC1	none
CC1C(=O)Nc2ccccc2N1C(=O)c1ccc(O)cc1 (centres undefined)	none
O=C(NNC(=O)c1ccc(Br)o1)c1ccc(NC(=O)c2ccccc2)cc1	none
CC(=O)c1cccc(NS(=O)(=O)c2ccc(NC(=O)N3CCCCC3)cc2)c1	CAL PDZ FP-2 121
Oc1ccc(/C=N/Nc2ccnc3cc(Cl)ccc23)c(O)c1O	dFosB act 19
CCc1ccc(OCC(=O)N2CCc3ccccc32)cc1	CAL PDZ FP-2 38
CSCC[C@H](NC(=O)c1ccc(Cl)c([N+](=O)[O-])c1)c1nc2ccccc2[nH]1	none
COc1ccc2c(c1)[nH]c1c(=O)n(/N=C/c3ccc(OC)c(CN4CCCCC4)c3)cnc12	dFosB act 74
CCOc1ccc(-n2nnnc2SCC(=O)Nc2cccc(O)c2)cc1	none
COc1ccc(NC(C)=O)cc1NC(C)c1nc2sc(C)c(C)c2c(=O)[nH]1 (centres undefined)	CAL PDZ FP-2 59
C#CCOC(=O)Nc1ccc(OCC(F)(F)F)nc1	none
O=C(O)CC1(CC(=O)Nc2nccs2)CCCCC1	none (no result: NTR1 ag)
Nc1cc2ccncc2c2ccccc12	dFosB act 23
COc1ccccc1N1CCN(Cc2nc(N)nc(Nc3ccc(C)c(Cl)c3)n2)CC1	none (no result: CAL PDZ FP-1)
O=C1/C(=C/c2cccnc2)Oc2cc(OS(=O)(=O)c3ccc(F)cc3)ccc21	none (no result: CAL PDZ FP-1)
CN(C)C1=C(Cl)C(=O)N(c2ccc(Cl)c(Cl)c2)C1=O	dFosB act 23.9
O=C(COC(=O)c1cc(S(=O)(=O)N2CCOCC2)ccc1F)c1ccccc1	CAL PDZ FP-2 43
Cc1ccc(NC(=O)Cc2ccccc2)cc1S(=O)(=O)N1CCOCC1	CAL PDZ FP-2 30.0
Cc1cc(NC(=O)CCC(=O)N(Cc2ccco2)C(C(=O)NC2CCCCC2)c2ccccc2)no1 (centres undefined)	CAL PDZ FP-2 39.1
CCOC(=O)[C@H]1[C@H]2COc3ccc(Br)cc3[C@H]2N2C(=O)CN(Cc3ccc(C)cc3)C(=O)[C@@]12C	none (no result: NTR1 ag)
CCOC(=O)[C@H]1[C@H]2COc3ccc(OC)cc3[C@@H]2N2C(=O)c3cc(OC)c(OC)cc3NC(=O)[C@@]12C	none
CC(=O)Nc1ccc(S(=O)(=O)NC(CSc2ccc(C(=O)O)cc2[N+](=O)[O-])C(=O)O)cc1 (centres undefined)	none
COc1ccc(Cc2nc3ccc(C(=O)N4CCN(C)C(C)C4)cc3o2)cc1OC (centres undefined)	none

From PubChem
